# Assay results from ChEMBL document CHEMBL1124257, “An examination of O-2-isocephems as orally absorbable antibiotics” (J Med Chem, 1988).
# Assays:
# [1] = tested on: Klebsiella pneumoniae; test: Minimum inhibitory concentration (MIC) against Klebsiella pneumoniae by 2-fold microdilution technique.; type: functional; conditions: Klebsiella pneumoniae; read-out: MIC
# Method in brief: (§1)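 For each organism, an overnight culture was grown in Mueller-Hinton broth at 37 °C. Twofold microtiter dilutions in Nutrient Broth covered 0.005–125 µg/mL. Each well received about 10^4 organisms, and plates were incubated 18 h at 37 °C. MIC was the lowest concentration giving no visible growth.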
# [2] = tested on: Streptococcus pyogenes; test: Minimum inhibitory concentration (MIC) against Streptococcus pyogenes by 2-fold microdilution technique; type: functional; conditions: Streptococcus pyogenes; read-out: MIC; method in brief: as §1
# [3] = tested on: Escherichia coli; test: Minimum inhibitory concentration (MIC) […] against Escherichia coli.; type: functional; conditions: Escherichia coli; read-out: MIC; method in brief: as §1
# [4] = tested on: Streptococcus pneumoniae; test: Minimum inhibitory concentration (MIC) against Streptococcus pneumoniae by 2-fold microdilution technique; type: functional; conditions: Streptococcus pneumoniae; read-out: MIC; method in brief: as §1
# [5] = tested on: Enterococcus faecalis; test: Minimum inhibitory concentration (MIC) against Streptococcus faecalis by 2-fold microdilution technique.; type: functional; conditions: Enterococcus faecalis; read-out: MIC; method in brief: as §1
# [6] = tested on: Proteus mirabilis; test: Minimum inhibitory concentration (MIC) against Proteus mirabilis by 2-fold microdilution technique.; type: functional; conditions: Proteus mirabilis; read-out: MIC; method in brief: as §1
# [7] = tested on: Haemophilus influenzae; test: Minimum inhibitory concentration (MIC) against Haemophilus influenzae by 2-fold microdilution technique.; type: functional; conditions: Haemophilus influenzae; read-out: MIC; method in brief: as §1
# [8] = tested on: Escherichia coli; test: Protective dose (PD50) against Escherichia coli infected mice; type: functional; conditions: read-out: PD50
# Method in brief: (§2)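 Male Swiss-Webster mice (20 ± 2 g) were challenged intraperitoneally with enough bacteria to kill untreated controls within 72 h. Drug was given orally by gavage twice: at 0 and 2 h after E. coli challenge, or at 1 and 3.5 h after S. pneumoniae challenge. PD50 is the dose in mg/kg per dose that protects 50% of animals.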
# [9] = tested on: Streptococcus pneumoniae; test: Minimum inhibitory concentration (MIC) […] against Streptococcus pneumoniae.; type: functional; conditions: Streptococcus pneumoniae; read-out: MIC; method in brief: as §1
# [10] = tested on: Streptococcus pneumoniae; test: Protective dose (PD50) against Streptococcus pneumoniae infected mice; type: functional; conditions: Streptococcus pneumoniae; read-out: PD50; method in brief: as §2
# [11] = tested on: Staphylococcus aureus; test: Minimum inhibitory concentration (MIC) against Staphylococcus aureus by 2-fold microdilution technique.; type: functional; conditions: Staphylococcus aureus; read-out: MIC; method in brief: as §1
# [12] = tested on: Escherichia coli; test: Minimum inhibitory concentration (MIC) against Escherichia coli by 2-fold microdilution technique.; type: functional; conditions: Escherichia coli; read-out: MIC; method in brief: as §1
# [13] = tested on: Mus musculus; test: Area under curve(AUC) was measured in mice after oral administration.; type: ADME, organism-based; design: concentration or dose not given beside the values; unit not given here; conditions: in vivo
# Method in brief: (§3)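 Male Swiss-Webster mice (20 ± 2 g) were given a single 50 mg/kg oral dose by gavage. Blood concentrations and urine levels were measured by microbiological assay, and urinary recovery was taken over 0–6 h.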
# [14] = species on record: Mus musculus; test: Percentage of dose recovered after 0-6 hr in the urine of mice was measured.; type: ADME, organism-based; conditions: in vivo; method in brief: as §3
# [15] = Half life was measured.; type: ADME; method in brief: as §3
# [16] = Cmax was measured in mice after an oral dose of 50 mg/kg.; type: ADME, organism-based; design: dose 50 mg/kg, route oral; conditions: mouse, in vivo; method in brief: as §3
# [17] = tested on: Mus musculus; test: Area under curve(AUC) was measured in mice after oral administration (50 mg/kg); type: ADME, organism-based; conditions: in vivo; method in brief: as §3
SMILES,MIC [1] [µg/mL],MIC [2] [µg/mL],MIC [3] [µg/mL],MIC [4] [µg/mL],MIC [5] [µg/mL],MIC [6] [µg/mL],MIC [7] [µg/mL],ED50 [8] [mg/kg],MIC [9] [µg/mL],ED50 [10] [mg/kg],MIC [11] [µg/mL],MIC [12] [µg/mL],AUC [13],"Urinary recovery (% of dose, 0-6 h) [14] [%]",half-life [15] [min],Cmax [16] [ng/mL],AUC [17] [µg/mL]
CC1=C(C(=O)O)N2C(=O)[C@@H](NC(=O)[C@H](N)c3ccc(O)cc3)[C@H]2CO1,8,0.13,8,0.13,16,4,8,11,0.13,2.1,1,8,–,–,–,–,–
C/C=C/C1=C(C(=O)O)N2C(=O)[C@@H](NC(=O)[C@H](N)c3ccc(O)cc3)[C@H]2CO1 (relative stereo),8,0.016,2,0.03,1,0.5,2,> 50,0.03,1.8,0.25,2,30,5,110,11000,–
C=CC1=C(C(=O)O)N2C(=O)[C@@H](NC(=O)[C@H](N)c3ccc(O)cc3)[C@H]2CO1,8,0.016,2,0.03,0.5,0.5,1,2.1,0.03,0.8,0.13,2,–,73,39,26000,30
N[C@@H](C(=O)N[C@@H]1C(=O)N2C(C(=O)O)=C(/C=C/C(F)(F)F)OC[C@H]12)c1ccc(O)cc1,16,0.008,4,0.016,0.13,16,2,> 50,0.016,> 12.5,0.5,4,–,–,–,–,–
C=CC1=C(C(=O)O)N2C(=O)[C@@H](NC(=O)[C@H](N)c3ccc(O)cc3)[C@H]2SC1,16,0.03,–,0.03,2,4,–,–,–,–,0.25,4,21,–,29,22000,–
C=CCC1=C(C(=O)O)N2C(=O)[C@@H](NC(=O)[C@H](N)c3ccc(O)cc3)[C@H]2SC1,4,0.016,–,0.03,18,1,1,–,–,–,0.13,4,41,79,34,45000,–
C=CCC1=C(C(=O)O)N2C(=O)[C@@H](NC(=O)[C@H](N)c3ccc(O)cc3)[C@H]2CO1,16,0.008,4,0.03,1,1,2,9.2,0.016,1,0.13,2,32,46,32,31000,–
CC1=C(C(=O)O)N2C(=O)[C@@H](NC(=O)[C@H](N)c3ccccc3)[C@H]2SC1 [CEPHALEXIN ANHYDROUS],16,0.5,–,0.5,32,4,4,–,–,–,0.5,8,–,–,–,–,–
